Assay outcomes (PubChem)
A selection: hits, their analogues and other compounds. The true share with any hit is near 4%.
OX1R antag-1 – antagonists of human orexin 1 receptor (OX1R) | Orexin/Hypocretin receptor type 1 (Homo sapiens), O43613 | OX1R-expressing cells, FRET antagonist read-out | inhibition, % at 6.6 µM | actives 1.8% (n = 330,000) | AID 485270, 2010; in the data active means inhibition mostly above about 38%, no sharp cut-off; inactive means mostly below about 40%;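 further: 0% = agonist challenge alone and 100% = reference antagonist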
Target sequence (O43613 whole entry, looked up): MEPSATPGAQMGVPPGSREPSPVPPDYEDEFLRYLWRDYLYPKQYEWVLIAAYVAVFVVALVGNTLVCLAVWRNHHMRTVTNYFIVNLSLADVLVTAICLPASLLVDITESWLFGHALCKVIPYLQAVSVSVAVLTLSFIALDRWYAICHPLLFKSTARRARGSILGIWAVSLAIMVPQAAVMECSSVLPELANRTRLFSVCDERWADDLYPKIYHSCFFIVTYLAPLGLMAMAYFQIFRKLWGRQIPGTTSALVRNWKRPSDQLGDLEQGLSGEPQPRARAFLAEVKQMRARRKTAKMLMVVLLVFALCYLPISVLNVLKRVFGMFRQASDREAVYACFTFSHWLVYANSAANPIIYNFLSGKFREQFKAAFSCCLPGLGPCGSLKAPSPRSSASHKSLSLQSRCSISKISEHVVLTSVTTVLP
OX1R antag-2 – OX1R (HCRTR1) antagonists, primary screen, fluorescence, CHO/OX1R cells, Fluo-8 calcium, orexin A | actives 0.43% (n = 330,000) | AID 434989, 2010 | inhibition, % at 5 µM | Orexin/Hypocretin receptor type 1 (Homo sapiens), O43613 | Fluo-8 calcium fluorescence;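 active means inhibition above its plate's threshold, mean inhibition of all tested compounds on the plate plus 3 SD, cut at about 37% in these data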;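 further: 0% = orexin A challenge wells and 100% = SB-334867-A antagonist wells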
TAAR1 ag – human TAAR1 agonists, primary screen, Fluo-8 calcium fluorescence, CHO RD-HGA16 cells | AID 624467, 2012 | activation, % at 3 µM | Trace amine-associated receptor 1 (Homo sapiens), Q96RJ0 | vehicle wells 0%, saturating PEA agonist 100% | actives 0.99% (n = 360,000);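 active means activation above the mean activation of all test compounds in the run plus 3 SD, cut at about 38% in these data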
Target sequence (Q96RJ0 whole entry, looked up): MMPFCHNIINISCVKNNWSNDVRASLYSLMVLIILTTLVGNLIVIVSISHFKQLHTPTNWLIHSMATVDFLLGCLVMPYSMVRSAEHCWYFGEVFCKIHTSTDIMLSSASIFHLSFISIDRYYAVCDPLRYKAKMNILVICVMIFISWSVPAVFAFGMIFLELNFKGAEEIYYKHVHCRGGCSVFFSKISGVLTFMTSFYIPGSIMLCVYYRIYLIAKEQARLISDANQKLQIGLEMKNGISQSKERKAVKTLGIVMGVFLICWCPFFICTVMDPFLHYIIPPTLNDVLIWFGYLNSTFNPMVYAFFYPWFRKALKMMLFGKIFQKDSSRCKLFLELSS
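System: CHO-derived RD-HGA16 cells with stable Gα16 and human TAAR1 / Times: 17-24 h plating, Fluo-8 75 min 37 °C, 30 min RT / Technique: calcium-sensitive Fluo-8 signal, excitation 470-495, emission 515-575 nm / Measure: % activation relative to PEA EC100 response / Benchmarks: DMSO and PEA EC100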
NTR1 agonist – agonists of human NTR1, primary screen, imaging, U2OS cells, beta-arrestin-GFP, high content; activation, % at 20 µM; AID 493036, 2011; actives 0.17% (n = 330,000); NTR1-U2OS beta-arrestin-GFP spot imaging, agonist mode;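 active means activation at or above 40% of the spot to cytoplasm intensity ratio, with at least 20 cells analyzed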;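 further: 0% = DMSO without peptide and 100% = 100 nM NTR1 peptide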
TAAR1 antagonist – human TAAR1 antagonists, primary screen, Fluo-8 calcium fluorescence, CHO RD-HGA16 cells; actives 1.5% (n = 360,000); AID 624466, 2012; inhibition, % at 3 µM; antagonist; Trace amine-associated receptor 1 (Homo sapiens), Q96RJ0;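 active means inhibition above a per-plate cutoff, the mean inhibition of test compounds on that plate plus 3 SD, cut at about 49% in these data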;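 further: 0% = DMSO plus EC80 beta-PEA response and 100% = DMSO alone without agonist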
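Assay system: RD-HGA16 CHO cells with stable hTAAR1 and Gα16 / Reagent: EC80 β-phenethylamine stimulus / Doses: 3 µM, single point / Timing: dye loading 75 min at 37 °C, then 30 min room temperature / Measured by: Fluo-8 intracellular calcium dye fluorescence, real-time kinetic reads / Controls: vehicle wells and EC80 agonist wells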
CHO parental Ca – ATP-evoked calcium signal inhibitors, parental CHO, primary screen, counter-screen for OX1R antagonist project, cell-based, fluorescence, Fluo-8 calcium dye; inhibition, % at 5.6 µM; AID 463079, 2010; parental CHO-K1, ATP-induced calcium, Fluo-8 fluorescence; actives 0.63% (n = 330,000);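 active means inhibition above that plate's mean sample inhibition plus 3 SD, cut at about 26% in these data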;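 further: 0% = ATP-challenged DMSO wells and 100% = DMSO wells without ATP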
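Assay system – parental CHO cells · Reagent – ATP stimulus · Detection – intracellular calcium via Fluo-8 no-wash fluorescent dye · Evaluation – percent inhibition of ATP-evoked calcium rise, normalized to controls · Controls – ATP wells versus no-ATP DMSO wells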
TAAR1 ag conf – human TAAR1 agonists, retest of hits, confirmation, Fluo-8 calcium fluorescence, CHO RD-HGA16 cells; shares compounds with TAAR1 ag; scaled: DMSO 0%, maximal phenethylamine 100%; activation, % at 3 µM; actives 82% (n = 2,400); AID 651783, 2012;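 active means activation above a cutoff set at the run's mean compound activation plus 3 SD, cut at about 39% in these data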
Ga16 ag counter – nonselective calcium mobilization agonists, CHO-Ga16 cells, counter-screen for hTAAR1 agonist project, cell-based, fluorescence, CHO-Ga16 parental line; shares compounds with TAAR1 ag; Fluo-8 calcium fluorescence; normalized to maximal ATP response, DMSO zero; activation, % at 3 µM; actives 50% (n = 2,400);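 active means activation above the run cutoff, the mean activation over all tested wells plus 3 SD, cut at about 12% in these data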;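 further: 0% = DMSO wells and 100% = maximal ATP response on the peak over basal ratio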
TAAR1 desens – TAAR1 desensitization by agonist hits, confirmation, counter-screen for TAAR1 agonist project, cell-based, fluorescence, tachyphylaxis | inhibition, % at 3 µM | shares compounds with TAAR1 ag | actives 46% (n = 2,400) | CHO RD-HGA16 hTAAR1, Fluo-8 calcium, beta-PEA response inhibition | AID 651951, 2012;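 active means inhibition above the run cutoff, the mean inhibition of all test compounds plus 3 SD, cut at about 49% in these data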;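 further: beta-PEA stimulus applied at its EC80; loss of beta-PEA calcium signal after compound pretreatment read as receptor desensitization; 0% = DMSO with beta-PEA at EC80 and 100% = DMSO alone without agonist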
Ga16 antag count – inhibition of ATP-evoked calcium response in CHO-Ga16 cells, counter-screen for TAAR1 agonist project, cell-based, fluorescence | shares compounds with TAAR1 ag | CHO-Ga16 ATP-induced calcium, Fluo-8 fluorescence | inhibition, % at 3 µM | actives 39% (n = 2,400);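 active means inhibition above the plate's mean compound inhibition plus 3 SD, computed per plate, cut at about 22% in these data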;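 further: 0% = EC80 ATP with DMSO and 100% = DMSO wells without ATP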
An asterisk follows results filed as active; · = no result shown.

SMILES	OX1R antag-1	OX1R antag-2	TAAR1 ag	NTR1 agonist	TAAR1 antagonist	CHO parental Ca	TAAR1 ag conf	Ga16 ag counter	TAAR1 desens	Ga16 antag count
Cc1ccc(OP(=O)(Nc2c(C)n(C)n(-c3ccccc3)c2=O)Oc2ccc(C)cc2)cc1	11.1	-32.3	50.3*	0.8	5.4	-17.1	27.3	7.6	7.9	5.5
CCOc1ccc(N=Nc2ccc(O)c3ncccc23)cc1	·	·	6.8	1.1	6.4	·	·	·	·	·
Cc1ccc(S(=O)(=O)N(CC(=O)c2ccc(Cl)cc2)C(=O)N2CCN(C)CC2)cc1	3.2	-8.6	0.3	0.2	-24.7	-9.3	·	·	·	·
COc1cc(/C=N/N2CCCCC2)cc(OC)c1O	14.2	5.3	0.3	-1.5	-10.7	4.8	·	·	·	·
O=[N+]([O-])c1cccc(NC(=S)N2CCc3ccccc3C2)c1	8.6	-3.4	55.1*	-0.5	31.4	-3.2	49.8*	6.4	21.0	15.8
O=C(O)C1CCCCC1C(=O)NCCCCc1ccccc1 (stereo unspecified)	12.1	-16.8	45.0*	0.2	10.6	-17.3	55.9*	5.3	-4.2	0.7
COc1ccccc1CCNC(=O)C(=O)NCC1OCCCN1S(=O)(=O)c1ccc(F)cc1C (stereo unspecified)	47.3	-2.0	57.8*	1.8	4.0	-18.2	64.2*	3.8	20.5	12.1
CC(C)Cn1c(N)c(C(=O)COC(=O)c2ccccc2F)c(=O)n(C)c1=O	14.6	-23.2	22.1	-0.1	10.5	-5.9	·	·	·	·
ONC(=Nc1cccc(C(F)(F)F)c1)c1cccnc1	5.7	-0.3	1.5	-1.2	-32.5	-4.7	·	·	·	·
c1ccc(CNc2ncnc3c2cnn3Cc2ccccc2)cc1	18.8	-7.7	101.6*	1.5	6.5	3.1	82.2*	46.5*	48.4	25.3*
CC(C)(C)c1ccc(C(=O)NCCNC(=O)c2ccco2)cc1	12.4	-2.2	-3.3	-0.7	6.0	-10.5	·	·	·	·
O=C(CCN1CCCC1Cc1ccccc1)c1ccc2c(c1)OCCO2 (stereo unspecified)	15.3	-29.4	87.0*	2.5	73.4*	-25.8	101.1*	2.9	84.8*	8.4
COc1ccc(NC(=O)C2CC(=O)OC2c2ccccc2)cc1 (stereo unspecified)	1.2	-9.7	50.6*	1.5	-7.4	-3.3	1.5	1.3	2.9	12.1
COc1ccc2cc3[n+](cc2c1O)CCc1cc2c(cc1-3)OCO2	·	·	0.3	·	-1.9	·	·	·	·	·
CN(C)c1ccc(C(=O)OCC(=O)Nc2ccc(N3CCOCC3)cc2)cc1	5.8	2.9	51.4*	4.8	-6.5	-3.6	2.4	9.8	7.7	1.1
O=C(CNC(=O)c1cccs1)OCC(=O)c1ccc([N+](=O)[O-])cc1	33.7	3.6	0.5	-0.2	-11.7	-11.2	·	·	·	·
COc1ccc(NC(=O)COC(=O)c2c3c(nc4ccccc24)CCCC3)cc1	14.3	-14.3	15.9	13.6	48.2	-11.7	·	·	·	·
CCOC(=O)c1ccc(N2CN(CCc3ccccc3)CNC2=S)cc1	3.4	3.5	·	1.4	·	-6.5	·	5.2	·	2.6
O=C(COC(=O)Cn1cnc2ccccc2c1=O)Nc1ccc(Cl)cc1	12.5	-16.9	48.9*	-2.8	13.6	-17.3	65.5*	1.5	28.2	3.6
COc1ccccc1NS(=O)(=O)c1ccc2oc(SCC(C)=O)nc2c1	13.8	-9.1	6.3	2.2	-3.2	3.0	·	·	·	·
COC(=O)c1cnc(Nc2nc(C(N)c3ccccc3Cl)cs2)nc1C(F)(F)F (stereo unspecified)	·	·	60.3*	·	40.8	·	68.3*	36.0*	28.8	28.5*
Cc1ccc(-n2ccnc(SCC(=O)NC3CCCC3)c2=O)cc1F	34.9	-12.2	1.8	-0.6	-7.2	-11.4	·	·	·	·
Cc1ccc(C(=O)NCC(=O)OCC(=O)c2cc(C)n(Cc3ccco3)c2C)cc1	17.4	-17.6	-1.9	-1.4	0.4	-20.1	·	·	·	·
COc1ccccc1CCn1cnc(Cc2ccccc2)c1C(C)C	·	·	54.0*	·	48.1	·	71.8*	5.9	58.8*	21.8*
Cc1c(Cl)cccc1-c1ccc(/C=N/n2cnnc2)o1	13.5	-7.9	47.5*	0.1	-18.9	-16.8	38.1*	19.4*	12.4	13.4
O=C(c1cccc(N2C(=O)C3C4C=CC(C4)C3C2=O)c1)N1CCN(c2ccccc2Cl)CC1 (stereo unspecified)	29.4	-11.0	9.0	1.2	7.8	-20.0	·	·	·	·
COC(=O)c1sccc1S(=O)(=O)Nc1ccc(C(O)(C(F)(F)F)C(F)(F)F)cc1	·	·	169.1*	·	103.5*	·	141.8*	112.8*	102.8*	83.5*
CN(CCc1ccccc1)C(=O)c1ccc(NC(=O)Cc2cccc(NC(=O)C3CCN(S(=O)(=O)c4cccc([N+](=O)[O-])c4)CC3)c2)cc1	·	·	43.2*	·	11.9	·	66.0*	1.6	19.8	7.9
COC(=O)C1=C(C)N(Cc2ccc(C(F)(F)F)cc2)C(=NCc2ccccc2)NC1c1cccc(F)c1 (stereo unspecified)	·	·	40.3*	·	66.0*	·	30.3	17.9*	48.0	38.8*
Cc1ccc(N=Cc2c(O)c3ccccc3oc2=O)c(C)c1	2.5	-9.0	0.2	0.0	-21.0	-7.8	·	·	·	·
